# In paper PMC9311154 (British Journal of Clinical Pharmacology, 2022):
# Values joined by “and” are separate entries in the source; they are usually repeats but may differ in a detail not shown here. Equal values may be shown once. “Also recorded” adds a separate entry of the source. Read-outs that look alike come from different tables or passages of the source. Marks after values point to notes of the source that are not given here.
# Columns and labels:
# Safety and tolerability [1] = type: in vivo, human
# prothrombin time (PT) = test: Prothrombin time; type: in vivo, human; conditions: compared with placebo
# [2] = system: activated partial thromboplastin time (aPTT); conditions: whole blood or plasma, in vitro and ex vivo; cited from earlier work
# [3] = animal models; cited from earlier work
# Safety and tolerability [4] = type: in vivo, human; remark: listed apart in the source
# Procedure, shortened: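 Randomised, single-blind, placebo-controlled dose escalation in healthy men, 36 on active and 12 on placebo. Adverse events counted as treatment-emergent if they began or worsened after first study medication, up to 7 days post-treatment. Also assessed: physical examination, vital signs, 12-lead ECG and clinical laboratory tests. All participants dosed at least once were analysed descriptively.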
# [5] = BAY 2433334 pharmacokinetics in plasma and urine, Parts A and B; type: in vivo, human; conditions: for tmax: median (range)
# [6] = system: activated partial thromboplastin time (aPTT); test: aPTT; type: in vivo, human
# FXI = FXI concentration; type: in vivo, human; conditions: compared with placebo
# Procedure, shortened: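 Healthy men randomised to the oral test compound (25/50/100 mg once daily or 25 mg twice daily) or placebo. Single dose day 1, washout days 2–3, repeat dosing days 4–11, final dose day 12, after an overnight fast of at least 10 h on profiling days. FXI concentration measured by microtitre-plate ELISA with polyclonal antibodies. Descriptive summary only.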
# C1 esterase inhibitor = C1 esterase inhibitor activity; type: in vivo, human; conditions: compared with placebo
# Procedure, shortened: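 Healthy men given the oral test compound (25, 50 or 100 mg once daily, or 25 mg twice daily) or placebo: single dose on day 1, washout days 2–3, dosing days 4–11, once-daily dose day 12. C1 esterase inhibitor activity measured in plasma by chromogenic substrate kit on a coagulation analyser, per manufacturer's instructions. Summarised descriptively, with no prespecified formal statistics.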
# [7] = 25 mg multiple dose + midazolam
# [8] = 25 mg treatment sequence, Total (N = 24)
# [9] = 75 mg multiple dose + midazolam
# [10] = 75 mg treatment sequence, Total (N = 24)
# [11] = multiple once‐daily dosing for 9 consecutive days
structure (smiles),measurement,setting,value
CC[C@@H](C(=O)Nc1ccc(C(N)=O)c(F)c1)n1cc(OC)c(-c2cc(Cl)ccc2-n2cc(C(F)(F)F)nn2)cc1=O [BAY 2433334],Adverse event(s) of special interest,Safety and tolerability [1]; [7],0 Number (%)
same,Study drug‐related adverse event(s),Safety and tolerability [1]; [7],0 Number (%)
same,Study procedure‐related adverse event(s),Safety and tolerability [1]; [7],0 Number (%)
same,Adverse event(s) of special interest,Safety and tolerability [1]; 25 mg multiple dose alone,0 Number (%)
same,Study drug‐related adverse event(s),Safety and tolerability [1]; 25 mg multiple dose alone,0 Number (%)
same,Study procedure‐related adverse event(s),Safety and tolerability [1]; 25 mg multiple dose alone,1 (4.2%) Number (%)
same,Adverse event(s) of special interest,Safety and tolerability [1]; 25 mg single dose + midazolam,0 Number (%)
same,Study drug‐related adverse event(s),Safety and tolerability [1]; 25 mg single dose + midazolam,0 Number (%)
same,Study procedure‐related adverse event(s),Safety and tolerability [1]; 25 mg single dose + midazolam,0 Number (%)
same,Adverse event(s) of special interest,Safety and tolerability [1]; [8],0 Number (%)
same,Study drug‐related adverse event(s),Safety and tolerability [1]; [8],0 Number (%)
same,Study procedure‐related adverse event(s),Safety and tolerability [1]; [8],4 (16.7%) Number (%)
same,Adverse event(s) of special interest,Safety and tolerability [1]; [9],0 Number (%)
same,Study drug‐related adverse event(s),Safety and tolerability [1]; [9],0 Number (%)
same,Adverse event(s) of special interest,Safety and tolerability [1]; 75 mg multiple dose alone,0 Number (%)
same,Study drug‐related adverse event(s),Safety and tolerability [1]; 75 mg multiple dose alone,0 Number (%)
same,Study procedure‐related adverse event(s),Safety and tolerability [1]; 75 mg multiple dose alone,0 Number (%)
same,Adverse event(s) of special interest,Safety and tolerability [1]; 75 mg single dose + midazolam,0 Number (%)
same,Study drug‐related adverse event(s),Safety and tolerability [1]; 75 mg single dose + midazolam,0 Number (%)
same,Study procedure‐related adverse event(s),Safety and tolerability [1]; 75 mg single dose + midazolam,0 Number (%)
same,Adverse event(s) of special interest,Safety and tolerability [1]; [10],0 Number (%)
same,Study drug‐related adverse event(s),Safety and tolerability [1]; [10],0 Number (%)
same,Study procedure‐related adverse event(s),Safety and tolerability [1]; [10],2 (8.3%) Number (%)
same,Study drug‐related TEAEs,Safety and tolerability [1]; Part C,No study drug‐related TEAEs
same,Participants who discontinued study medication because of TEAEs,"Safety and tolerability [1]; Part C, 75 mg",2 participants
same,Effect on PT (absolute and INR values),prothrombin time (PT),no effect
same,Prolongation of aPTT,[2],concentration‐dependent prolongation
same,Reduction in thrombus weight,[3],dose‐dependent reductions
same,Adverse event(s) of special interest: Bleeding,Safety and tolerability [4]; 25 mg BID,0 Number (%)
same,Any adverse event(s) of special interest,Safety and tolerability [4]; 25 mg BID,1 (11.1%) Number (%)
same,Any study drug‐related adverse event(s),Safety and tolerability [4]; 25 mg BID,0 Number (%)
same,Any study procedure‐related adverse event(s),Safety and tolerability [4]; 25 mg BID,2 (22.2%) Number (%)
same,TEAE: Medical device site urticaria,Safety and tolerability [4]; 25 mg BID,1 (11.1%) Number (%)
same,Adverse event(s) of special interest: Investigations,"Safety and tolerability [4]; 25 mg BID, Glutamate dehydrogenase increased",1 (11.1%) ^e Number (%)
same,Adverse event(s) of special interest: Bleeding,Safety and tolerability [4]; 25 mg OD,0 Number (%)
same,Any adverse event(s) of special interest,Safety and tolerability [4]; 25 mg OD,1 (11.1%) Number (%)
same,Any study drug‐related adverse event(s),Safety and tolerability [4]; 25 mg OD,0 Number (%)
same,Any study procedure‐related adverse event(s),Safety and tolerability [4]; 25 mg OD,1 (11.1%) Number (%)
same,TEAE: Medical device site urticaria,Safety and tolerability [4]; 25 mg OD,0 Number (%)
same,Adverse event(s) of special interest: Investigations,"Safety and tolerability [4]; 25 mg OD, Amylase increased",1 (11.1%) ^c Number (%)
same,Adverse event(s) of special interest: Bleeding,Safety and tolerability [4]; 50 mg OD,0 Number (%)
same,Any adverse event(s) of special interest,Safety and tolerability [4]; 50 mg OD,1 (11.1%) Number (%)
same,Any study drug‐related adverse event(s),Safety and tolerability [4]; 50 mg OD,0 Number (%)
same,Any study procedure‐related adverse event(s),Safety and tolerability [4]; 50 mg OD,3 (33.3%) Number (%)
same,TEAE: Medical device site urticaria,Safety and tolerability [4]; 50 mg OD,0 Number (%)
same,Adverse event(s) of special interest: Investigations,"Safety and tolerability [4]; 50 mg OD, Lipase increased",1 (11.1%) ^d Number (%)
same,Adverse event(s) of special interest: Bleeding,Safety and tolerability [4]; 100 mg OD,0 Number (%)
same,Any adverse event(s) of special interest,Safety and tolerability [4]; 100 mg OD,1 (11.1%) Number (%)
same,Any study procedure‐related adverse event(s),Safety and tolerability [4]; 100 mg OD,1 (11.1%) Number (%)
same,TEAE: Medical device site urticaria,Safety and tolerability [4]; 100 mg OD,1 (11.1%) Number (%)
same,Any study drug‐related adverse event(s),"Safety and tolerability [4]; 100 mg OD, Headache",2 Number (%) and 2 (22.2%) ^b Number (%)
same,Adverse event(s) of special interest: Investigations,"Safety and tolerability [4]; 100 mg OD, Lipase increased",1 (11.1%) ^d Number (%)
same,Adverse events leading to discontinuation,Safety and tolerability [4]; Parts A or B,No adverse events leading to discontinuation
same,Adverse event(s) of special interest: Bleeding,Safety and tolerability [4]; Total BAY 2433334 (n = 36),0 Number (%)
same,Adverse event(s) of special interest: Investigations,Safety and tolerability [4]; Total BAY 2433334 (n = 36),4 (11.1%) Number (%)
same,Any adverse event(s) of special interest,Safety and tolerability [4]; Total BAY 2433334 (n = 36),4 (11.1%) Number (%)
same,Any study drug‐related adverse event(s),Safety and tolerability [4]; Total BAY 2433334 (n = 36),2 (5.6%) Number (%)
same,Any study procedure‐related adverse event(s),Safety and tolerability [4]; Total BAY 2433334 (n = 36),7 (19.4%) Number (%)
same,TEAE: Medical device site urticaria,Safety and tolerability [4]; Total BAY 2433334 (n = 36),2 (5.6%) Number (%)
same,Adverse events related to bleeding,Safety and tolerability [4]; all study parts,no clinically relevant adverse events related to bleeding
same,Serious adverse events,Safety and tolerability [4]; all study parts,no serious adverse events were reported
same,Tolerability,Safety and tolerability [4]; all study parts,well tolerated
same,"Effects on vital signs, ECG or clinical laboratory investigations",Safety and tolerability [4]; other than the anticipated prolongation of aPTT,No clinically relevant effects
same,Dose proportionality of AUC and Cmax in plasma,"[5]; 25–100 mg OD, single and multiple dosing, Part A",dose proportional; also recorded: appeared to increase dose proportionally
same,"arithmetic mean renal elimination (%AE,ur) of unchanged drug",[5]; after multiple dosing,10.1–13.5%
same,"RLIN, range",[5]; after once‐daily administration,1.03–1.08
same,"arithmetic mean renal elimination (%AE,ur) of unchanged drug",[5]; after single‐dose administration,7.61–13.4 % of the dose
same,"geometric mean terminal half‐life (t1/2), range across treatment groups",[5]; day 1,14.0 to 15.9 h
same,tmax,"[5]; day 1, 25 mg BID group",3.00 (1.00–5.98) h
same,tmax,"[5]; day 1, 25 mg OD",2.00 (1.48–5.98) h
same,tmax,"[5]; day 1, 50 mg OD",2.00 (0.750–4.00) h
same,tmax,"[5]; day 1, 100 mg OD",3.97 (1.47–6.00) h
same,"apparent oral clearance, geometric means","[5]; day 1, across treatment groups",3.68 to 4.09 L/h
same,"median time to Cmax, range across treatment groups","[5]; day 1, all treatment groups",2.00 to 3.97 h
same,tmax,"[5]; day 12, 25 mg BID",1.50 (1.00–6.00) h
same,tmax,"[5]; day 12, 25 mg OD",4.00 (1.00–6.03) h
same,tmax,"[5]; day 12, 50 mg OD",3.00 (0.750–6.05) h
same,tmax,"[5]; day 12, 100 mg OD",4.00 (1.50–6.00) h
same,"apparent oral clearance, geometric means","[5]; day 12, across treatment groups",3.39 to 4.04 L/h
same,"mean terminal half‐life (t1/2), range across treatment groups","[5]; day 12, after multiple dosing",15.8 to 17.8 h
same,"median time to Cmax, range across once‐daily groups","[5]; day 12, once‐daily dosing",3.00 to 4.00 h
same,"RAAUC geometric mean, range",[5]; [11],1.50–1.72
same,"RACmax geometric mean, range",[5]; [11],1.41–1.63
same,Prolongation of aPTT,[6]; Parts A and B,dose‐dependent prolongation
same,first time point at which prolongation of aPTT was apparent,[6]; after dosing,30 min
same,time of maximal aPTT prolongation after dosing,[6]; in vivo,approximately 4 h
same,Effect on FXI concentrations,FXI,no significant effect
same,Effect on complement C1 esterase inhibitor activity,C1 esterase inhibitor,no significant effect
